Measured values reported in ChEMBL document CHEMBL2177098, “Synthesis and evaluation of novel ¹⁸F labeled 2-pyridinylbenzoxazole and 2-pyridinylbenzothiazole derivatives as ligands for positron emission tomography (PET) imaging of β-amyloid plaques” (J Med Chem, 2012).
Calls of active or inactive are those of the source. No cut-off for these calls is given here.

What was measured:
[1] = biological target: Amyloid-beta precursor protein (Homo sapiens) (UniProt P05067); assay: Binding affinity to amyloid beta plaques in Alzheimer patient brain at 370 KBq/100 ul after 1 hr by autoradiographic analysis; conditions: tested as the 18F-labelled form
Amyloid-beta precursor protein (Homo sapiens), sequence (P05067 whole entry): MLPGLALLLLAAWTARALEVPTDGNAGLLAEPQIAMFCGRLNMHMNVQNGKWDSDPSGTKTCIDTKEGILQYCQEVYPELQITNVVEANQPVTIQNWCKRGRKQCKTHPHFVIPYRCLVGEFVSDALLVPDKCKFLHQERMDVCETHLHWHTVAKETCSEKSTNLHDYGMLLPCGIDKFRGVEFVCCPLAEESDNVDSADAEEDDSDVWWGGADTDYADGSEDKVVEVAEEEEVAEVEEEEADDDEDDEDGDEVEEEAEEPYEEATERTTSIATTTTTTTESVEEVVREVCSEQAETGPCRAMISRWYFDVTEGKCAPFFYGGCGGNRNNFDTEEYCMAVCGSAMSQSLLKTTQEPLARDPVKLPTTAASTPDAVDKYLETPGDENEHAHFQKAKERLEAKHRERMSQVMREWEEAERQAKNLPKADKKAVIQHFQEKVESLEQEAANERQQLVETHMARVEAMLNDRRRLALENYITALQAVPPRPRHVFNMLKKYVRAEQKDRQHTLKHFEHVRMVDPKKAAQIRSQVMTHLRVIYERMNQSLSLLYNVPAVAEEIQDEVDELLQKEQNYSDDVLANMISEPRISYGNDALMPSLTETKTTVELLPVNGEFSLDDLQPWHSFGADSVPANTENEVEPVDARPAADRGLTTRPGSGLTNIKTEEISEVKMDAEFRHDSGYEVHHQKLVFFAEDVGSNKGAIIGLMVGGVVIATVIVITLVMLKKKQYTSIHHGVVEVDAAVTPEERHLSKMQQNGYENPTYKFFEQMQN

Mus musculus [2] = organism: Mus musculus; assay: Binding affinity to amyloid beta plaques in transgenic C57BL6 mouse hippocampus expressing APP Swedish mutant/PSEN1 at 370 KBq/100 ul after 1 hr by autoradiographic analysis; format: tissue-based; conditions: tested as the 18F-labelled form
How it was run: (§1)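 Paraffin brain sections from 12-month-old Tg mice (C57BL6, APPswe/PSEN1) and age-matched controls, deparaffinized through xylene and graded ethanol, then PBS (0.2 M, pH 7.4) 30 min. Incubated with 18F tracer (370 KBq per 100 μL) 1 h at room temperature, washed in 40% EtOH, rinsed in water, then phosphor plate exposure 2 h. The same sections were afterwards stained with 0.125% thioflavin S in 10% EtOH for 3 min and washed in 40% EtOH.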

[3] = Displacement of [125I]-IMPY from amyloid beta (1 to 42) fibrils after 2 hrs by gamma-counting analysis
How it was run: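 Competition binding with aggregated Aβ1-42 fibrils and [125I]IMPY (60000−100000 cpm/100 μL) in 0.05% BSA (1 mL total); inhibitors 10⁻⁴−10^−8.5 M in ethanol. Incubated 37 °C for 2 h, then GF/B vacuum filtration with PBS (0.02 M, pH 7.4) washes and γ counting. Three repeats; IC50 converted to Ki by Cheng−Prusoff.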

Mus musculus [4] = assay: Binding affinity to amyloid beta plaques in transgenic C57BL6 mouse cortex expressing APP Swedish mutant/PSEN1 at 19.2 MBq, iv after 30 mins by autoradiographic analysis; format: functional, organism-based; conditions: 19.2 M, tested as the 18F-labelled form
How it was run: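 Ex vivo: Tg mouse (C57BL6, APPswe/PSEN1) given 19.2 MBq tracer in saline via tail vein; decapitated 30 min later. Brain frozen in liquid nitrogen, 20 μm sections cut and exposed to a phosphor plate for 5 h.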

Mus musculus [5] = organism: Mus musculus; assay: Binding affinity to amyloid beta plaques in transgenic C57BL6 mouse cortex expressing APP Swedish mutant/PSEN1 at 370 KBq/100 ul after 1 hr by thioflavinS-staining method; conditions: tested as the 18F-labelled form; how it was run: as §1
Mus musculus [6] = assay: Binding affinity to amyloid beta plaques in transgenic C57BL6 mouse cortex expressing APP Swedish mutant/PSEN1 at 19.2 MBq, iv after 30 mins by thioflavinS-staining method; format: functional, organism-based; conditions: 19.2 M, tested as the 18F-labelled form
Mus musculus [7] = organism: Mus musculus; assay: Binding affinity to amyloid beta plaques in transgenic C57BL6 mouse cortex expressing APP Swedish mutant/PSEN1 at 370 KBq/100 ul after 1 hr by autoradiographic analysis; conditions: tested as the 18F-labelled form; how it was run: as §1
Mus musculus [8] = organism: Mus musculus; assay: Binding affinity to amyloid beta plaques in transgenic C57BL6 mouse hippocampus expressing APP Swedish mutant/PSEN1 at 370 KBq/100 ul after 1 hr by thioflavinS-staining method; format: tissue-based; conditions: tested as the 18F-labelled form; how it was run: as §1

In the case of `CNc1ccc(-c2nc3cc(OCCF)ccc3o2)cn1`, the Activity [1] is reported as “Active”, the Activity (Mus musculus [2]) is reported as “Active” and the Ki [3] is reported as 8 nM. For the same molecule, the Activity (Mus musculus [4]) was “Active”, the Activity (Mus musculus [5]) was “Active” and the Activity (Mus musculus [6]) was “Active”. The Activity (Mus musculus [7]) was “Active” and the Activity (Mus musculus [8]) was “Active”.
